# Experimental data: ChEMBL document CHEMBL2321849, “Discovery and structure-activity relationships of small molecules that block the human immunoglobulin G-human neonatal Fc receptor (hIgG-hFcRn) protein-protein interaction” (Bioorg Med Chem Lett, 2013)
# Test: Inhibition of human IgG-FcRn interaction by competition ELISA
# Method in brief: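 Competition ELISA: test compounds at various concentrations mixed with 3 nM human IgG, then incubated on plates coated with soluble human FcRn. Inhibition of hIgG binding to shFcRn measured; IC50 reported in µM.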
row,SMILES,IC50 [µM]
1,COc1cccc(CNC(=O)C(C#N)c2nc3ccccc3nc2NC2CCCCCC2)c1 (stereo not given),> 500
2,Cc1cncc(Oc2cccc(CNC(=O)C(C#N)c3nc4ccccc4nc3N3CCCCCC3)c2)n1 (stereo not given),200
3,N#CC(C(=O)NCc1cccc(OCCN2CCOCC2)c1)c1nc2ccccc2nc1N1CCCCCC1 (stereo not given),400
4,COc1cccc(CNC(=O)C(C#N)c2nc3cc(Cl)c(Cl)cc3nc2N2CCCCCC2)c1 (stereo not given),30
5,COc1cccc(CNC(=O)C(C#N)c2nc3ccccc3nc2N2CCCC3CCCCC32)c1 (stereo not given),> 500
6,COc1cccc(CNC(=O)C(C#N)c2nc3cc(OC)ccc3nc2N2CCCCCC2)c1 (stereo not given),> 500
7,COc1cccc(CNC(=O)C(C#N)c2nc3ccc(C#N)cc3nc2N2CCCCCC2)c1 (stereo not given),100
8,COc1cccc(CNC(=O)C(C#N)c2nc3ccccc3nc2N2CCOCC2)c1 (stereo not given),> 500
9,COc1cccc(CNC(=O)C(C#N)c2nc3ccccc3nc2N2CCCN(CCO)CC2)c1 (stereo not given),> 500
10,COc1cccc(CNC(=O)C(C#N)c2nc3ccc(C(=O)NCc4cccnc4)cc3nc2N2CCCCCC2)c1 (stereo not given),> 500
11,COc1cccc(CNC(=O)C(C#N)c2nc3ccc([N+](=O)[O-])cc3nc2N2CCCCCC2)c1 (stereo not given),500
12,COc1cccc(CNC(=O)C(C#N)c2nc3ccc(C(=O)Nc4ccccc4)cc3nc2N2CCCCCC2)c1 (stereo not given),> 500
13,COc1cccc(CNC(=O)C(C#N)c2nc3ccccc3nc2N2CCCNCC2)c1 (stereo not given),> 500
14,COc1cccc(CNC(=O)C(C#N)c2nc3ccccc3nc2N2CCN(C)CC2)c1 (stereo not given),> 500
15,COc1cccc(CNC(=O)C(C#N)c2nc3ccc(C(=O)NCCc4cccnc4)cc3nc2N2CCCCCC2)c1 (stereo not given),> 500
16,N#CC(C(=O)NCC1CCCCC1)c1nc2ccccc2nc1N1CCCCCC1 (stereo not given),> 500
17,COc1cccc(CNC(=O)C(C#N)c2nc3ccccc3nc2N2CCCN(C(=O)OCc3ccccc3)CC2)c1 (stereo not given),> 500
18,COc1cccc(CNC(=O)C(C#N)c2nc3ccccc3nc2N2CCCN(C)CC2)c1 (stereo not given),> 500
19,CCCCNC(=O)C(C#N)c1nc2ccccc2nc1N1CCCCCC1 (stereo not given),> 500
20,COc1cccc(CNC(=O)C(C#N)c2nc3ccc(C(=O)NCCCN(C)C)cc3nc2N2CCCCCC2)c1 (stereo not given),400
21,COc1ccc(C(CN2CCOCC2)NC(=O)C(C#N)c2nc3ccccc3nc2N2CCCCCC2)cc1 (stereo not given),2
22,C=CCCNC(=O)C(C#N)c1nc2ccccc2nc1N1CCCCCC1 (stereo not given),> 250
23,COc1cccc(CNC(=O)C(C#N)c2nc3ccccc3nc2N2CCCN(C(C)=O)CC2)c1 (stereo not given),> 500
24,COc1cccc(CNC(=O)C(C#N)c2nc3ccccc3nc2Nc2ccccc2)c1 (stereo not given),> 500
25,COc1cccc(CNC(=O)C(C#N)c2nc3ccccc3nc2Sc2ccccc2)c1 (stereo not given),> 500
26,COc1cccc(CNC(=O)C(C#N)c2nc3ccccc3nc2NC2CC3CCC2C3)c1 (stereo not given),> 500
27,COc1cccc(CNC(=O)C(C#N)c2nc3ccccc3nc2N2CCCOCC2)c1 (stereo not given),> 500
28,N#CC(C(=O)NCc1ccc(OCCN2CCOCC2)cc1)c1nc2ccccc2nc1N1CCCCCC1 (stereo not given),> 500
29,COc1cccc(CNC(=O)C(C#N)c2nc3ccccc3nc2NCc2ccccc2)c1 (stereo not given),> 500

# The next lines start with the values.
row,IC50 [µM],SMILES
1,100,N#CC(C(=O)NCc1cccc(Cl)c1)c1nc2ccccc2nc1N1CCCCCC1 (stereo not given)
2,> 500,N#CC(C(=O)NCc1ccc(O)cc1)c1nc2ccccc2nc1N1CCCCCC1 (stereo not given)
3,> 1000,N#CC(C(=O)NCc1cccs1)c1nc2ccccc2nc1N1CCCCCC1 (stereo not given)
4,200,CN(C)CCCOc1cccc(CNC(=O)C(C#N)c2nc3ccccc3nc2N2CCCCCC2)c1 (stereo not given)
5,> 500,N#CC(C(=O)NCc1ccccc1)c1nc2ccccc2nc1N1CCCCCC1 (stereo not given)
6,150,COc1ccccc1CNC(=O)C(C#N)c1nc2ccccc2nc1N1CCCCCC1 (stereo not given)
7,120,COc1ccc(CCNC(=O)C(C#N)c2nc3ccccc3nc2N2CCCCCC2)cc1 (stereo not given)
8,120,COCCNC(=O)C(C#N)c1nc2ccccc2nc1N1CCCCCC1 (stereo not given)
9,10,COc1cccc(CNC(=O)C(C#N)c2nc3ccccc3nc2N2CCCCCC2)c1 (stereo not given)
10,40,N#Cc1ccc(CNC(=O)C(C#N)c2nc3ccccc3nc2N2CCCCCC2)cc1 (stereo not given)
11,> 1000,N#CC(C(=O)NCc1ccccn1)c1nc2ccccc2nc1N1CCCCCC1 (stereo not given)
12,150,N#CC(C(=O)NCc1cccc(F)c1)c1nc2ccccc2nc1N1CCCCCC1 (stereo not given)
13,40,COc1ccc([C@H](C)NC(=O)C(C#N)c2nc3ccccc3nc2N2CCCCCC2)cc1 (stereo not given in full)
14,> 1000,N#CC(C(=O)NCc1cccnc1)c1nc2ccccc2nc1N1CCCCCC1 (stereo not given)
15,> 500,CN(C)c1ccc(CNC(=O)C(C#N)c2nc3ccccc3nc2N2CCCCCC2)cc1 (stereo not given)
16,40,COc1ccc([C@@H](C)NC(=O)C(C#N)c2nc3ccccc3nc2N2CCCCCC2)cc1 (stereo not given in full)
17,40,N#CC(C(=O)NCc1cccc(-c2nccs2)c1)c1nc2ccccc2nc1N1CCCCCC1 (stereo not given)
18,80,N#CC(C(=O)NCc1cccc(OC(F)(F)F)c1)c1nc2ccccc2nc1N1CCCCCC1 (stereo not given)
19,100,COc1cccc(CCNC(=O)C(C#N)c2nc3ccccc3nc2N2CCCCCC2)c1 (stereo not given)
20,> 150,COCCCNC(=O)C(C#N)c1nc2ccccc2nc1N1CCCCCC1 (stereo not given)
21,> 500,COc1cccc(CNC(=O)C(C#N)c2nc3ccccc3nc2N2CCCCC2)c1 (stereo not given)
22,50,COc1ccc(CNC(=O)C(C#N)c2nc3ccccc3nc2N2CCCCCC2)cc1 (stereo not given)
23,> 1000,N#CC(C(=O)NCc1ccco1)c1nc2ccccc2nc1N1CCCCCC1 (stereo not given)
24,250,COc1ccc(CNC(=O)C(C#N)c2nc3ccccc3nc2N2CCCCCC2)cc1OC (stereo not given)
25,> 500,N#CC(C(=O)NCCc1ccc(N)cc1)c1nc2ccccc2nc1N1CCCCCC1 (stereo not given)
26,6,COc1cccc(CNC(=O)C(C#N)c2nc3ccccc3nc2N2CCCCCCC2)c1 (stereo not given)
